Experimental data from ChEMBL document CHEMBL3826925, “Design, synthesis and biological evaluation of PSMA/hepsin-targeted heterobivalent ligands” (Eur J Med Chem, 2016).

Legend:
Serine protease hepsin = Serine protease hepsin (Homo sapiens, UniProt P05981); assay: Inhibition of recombinant human hepsin using Boc-QAR-AMC as substrate preincubated for 30 mins followed by substrate addition by fluorescence assay
[1] = Drug uptake in human PC3-ML cells expressing hepsin/PSMA at 100 to 1000 nM after 4 hrs by flow cytometry; assay type: ADME, cell-based; conditions: 1 µM
Summary of the method: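 Cells seeded at 5 × 10^5 per well and grown 48 h to full adhesion. Medium then replaced with compound in RPMI 1640 with 10% FBS for 4 h (methods state final concentration 10 µg/mL). Cells washed twice with cold PBS, fixed in 4% paraformaldehyde for 10 min, and uptake read by flow cytometry.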

[2] = Drug uptake in human PC3-ML cells expressing PSMA at 10 to 1000 nM after 4 hrs by flow cytometry; assay type: ADME, cell-based; conditions: 1 µM
[3] = molecular target: Glutamate carboxypeptidase 2 (Homo sapiens, UniProt Q04609); assay: Inhibition of PSMA (unknown origin) assessed as reduction in glutamate formation using NAAG as substrate preincubated for 30 mins followed by substrate addition by Amplex red assay
Tumour [4] = assay: Drug uptake in tumor of NOD/Shi-scid/IL-2Rgamma null mouse xenografted with human PC3-ML cells expressing PSMA at 1 nmol, iv measured 24 hrs post dosing by near infrared optical imaging analysis; assay type: ADME, organism-based, Neoplasm; conditions: in vivo
Summary of the method: (§1)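 Six-week-old male NSG mice received 1 million tumor cells subcutaneously in the upper flank. Two weeks later, 1 nmol of the Cy7-labelled ligand in 100 uL PBS was injected via tail vein. NIR fluorescence images were taken 24 hr post injection with a small-animal imaging system.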

Tumour [5] = assay: Drug uptake in tumor of NOD/Shi-scid/IL-2Rgamma null mouse xenografted with human PC3-ML cells expressing PSMA/HPN at 1 nmol, iv measured 24 hrs post dosing by near infrared optical imaging analysis; assay type: ADME, organism-based, Neoplasm; conditions: in vivo; summary of the method: as §1

Serine protease hepsin, sequence (P05981 1-162 limits assumed): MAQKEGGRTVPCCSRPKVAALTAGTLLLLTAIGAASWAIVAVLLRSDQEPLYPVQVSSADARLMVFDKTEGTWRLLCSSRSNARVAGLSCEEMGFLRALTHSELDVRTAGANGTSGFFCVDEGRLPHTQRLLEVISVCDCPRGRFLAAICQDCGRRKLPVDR
Serine protease hepsin, sequence (P05981 163-417 limits assumed): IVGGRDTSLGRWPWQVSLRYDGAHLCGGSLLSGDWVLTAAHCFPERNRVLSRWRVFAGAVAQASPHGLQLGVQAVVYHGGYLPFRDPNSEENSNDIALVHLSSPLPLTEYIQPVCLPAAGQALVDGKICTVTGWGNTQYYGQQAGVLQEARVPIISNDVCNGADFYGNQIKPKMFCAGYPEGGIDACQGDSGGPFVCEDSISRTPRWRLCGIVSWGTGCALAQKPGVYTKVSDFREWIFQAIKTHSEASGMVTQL
Glutamate carboxypeptidase 2, sequence (Q04609 whole entry): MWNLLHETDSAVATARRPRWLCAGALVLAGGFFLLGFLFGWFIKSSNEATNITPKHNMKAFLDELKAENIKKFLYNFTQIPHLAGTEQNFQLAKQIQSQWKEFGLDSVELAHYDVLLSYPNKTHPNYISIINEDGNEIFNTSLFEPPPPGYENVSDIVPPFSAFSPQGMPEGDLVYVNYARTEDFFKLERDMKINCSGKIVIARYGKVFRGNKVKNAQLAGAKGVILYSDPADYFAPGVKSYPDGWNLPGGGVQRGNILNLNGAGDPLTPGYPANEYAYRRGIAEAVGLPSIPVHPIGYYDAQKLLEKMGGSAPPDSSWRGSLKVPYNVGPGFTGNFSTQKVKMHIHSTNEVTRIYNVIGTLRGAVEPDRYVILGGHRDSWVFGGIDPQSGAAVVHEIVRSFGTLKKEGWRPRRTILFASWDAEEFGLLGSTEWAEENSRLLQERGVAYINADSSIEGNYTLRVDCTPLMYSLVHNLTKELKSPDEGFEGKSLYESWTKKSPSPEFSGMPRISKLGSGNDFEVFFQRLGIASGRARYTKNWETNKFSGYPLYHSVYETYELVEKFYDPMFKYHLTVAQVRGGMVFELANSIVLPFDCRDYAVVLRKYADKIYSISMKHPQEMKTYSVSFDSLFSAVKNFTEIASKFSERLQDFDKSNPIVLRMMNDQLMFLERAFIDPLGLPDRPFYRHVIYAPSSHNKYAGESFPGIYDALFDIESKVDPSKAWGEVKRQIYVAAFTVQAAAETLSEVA

SMILES	IC50 (Serine protease hepsin)	other results
N=C(N)c1ccc2[nH]c(-c3ccccc3O)cc2c1	44 µM	
N=C(N)c1ccc2[nH]c(-c3cc(-c4ccccc4)ccc3O)cc2c1	8.9 µM	
N=C(N)c1ccc2[nH]c(-c3cc(-c4cccs4)ccc3O)cc2c1	70 µM	
CC(=O)NC(=N)c1ccc2[nH]c(-c3cc(-c4ccc(CNC(=O)[C@H](CCCCNC(=O)CCCCC[N+]5=C(/C=C/C6=CC(=C/C=C7/N(C)c8ccc(S(=O)(=O)O)cc8C7(C)C)/CCC6)C(C)(C)c6cc(S(=O)(=O)O)ccc65)NC(=O)CCCCCCC(=O)NCCCCC(NC(=O)N[C@@H](CCC(=O)O)C(=O)O)C(=O)O)cc4)ccc3O)cc2c1 (stereo partly specified)		Drug uptake [1]: Active; Drug uptake [2]: Active; IC50 [3]: 0.025 µM
CN1/C(=C/C=C2C=C(/C=C/C3=[N+](CCCCCC(=O)NCCCC[C@H](NC(=O)CCCCCCC(=O)NCCCCC(NC(=O)N[C@@H](CCC(=O)O)C(=O)O)C(=O)O)C(=O)NCc4ccc(-c5ccc(O)c(-c6cc7cc(C(=N)N)ccc7[nH]6)c5)cc4)c4ccc(S(=O)(=O)O)cc4C3(C)C)CCC/2)C(C)(C)c2cc(S(=O)(=O)O)ccc21 (stereo partly specified)		Drug uptake [1]: Active; Drug uptake [2]: Active; Drug uptake (Tumour [4]): Not Active; Drug uptake (Tumour [5]): Active

Now from value to molecule, other results behind:

IC50 (Serine protease hepsin)	SMILES	other results
7.3 µM	COc1ccc(-c2ccc(O)c(-c3cc4cc(C(=N)N)ccc4[nH]3)c2)cc1	
5.9 µM	N=C(N)c1ccc2[nH]c(-c3cc(-c4ccc(F)cc4)ccc3O)cc2c1	
9.3 µM	N=C(N)c1ccc2[nH]c(-c3cc(-c4ccc(CN)cc4)ccc3O)cc2c1	
11 µM	CC(C)(C)OC(=O)NCc1ccc(-c2ccc(O)c(-c3cc4cc(C(=N)N)ccc4[nH]3)c2)cc1	
14 µM	N=C(N)c1ccc2[nH]c(-c3cc(-c4ccc(C(F)(F)F)cc4)ccc3O)cc2c1	
23 µM	N=C(N)c1ccc2[nH]c(-c3cc(-c4ccc(Cl)cc4)ccc3O)cc2c1	
